The values that follow come from ChEMBL document CHEMBL1122854, “Novel bis[1,6-dihydro-6,6-dimethyl-1,3,5-triazine-2,4-diamines] as antitrypanosomal agents” (1985).

Common to all, as to format: functional
Assay [1] concerns Mus musculus. In words: Antitrypanosomal activity was evaluated against Trypanosoma rhodesiense infections in mice, at dose 3.3 mg/kg, administered subcutaneously;Toxic. Particulars: route subcutaneous. An outline of the steps:
(§1)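 IUR/HA Swiss mice (six weeks old, 30-32 g) infected i.p. with Wellcome CT strain T. rhodesiense. A single subcutaneous dose in peanut oil was given about 2 h after inoculation, with five mice per dose level. Positive control was stilbamidine or 2-hydroxystilbamidine isethionate at 40 mg/kg. Deaths before day 4 were scored toxic, and 30-day survivors cured.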

The subject of assay [2] is Trypanosoma brucei rhodesiense. Kind of assay: Antitrypanosomal activity against Trypanosoma rhodesiense infections in mice, 424 mg/kg administered subcutaneously. Particulars: route subcutaneous. The method, boiled down:
as §1

Assay [3] has as its system Mus musculus. Kind of assay: Antitrypanosomal activity was evaluated against Trypanosoma rhodesiense infections in mice, at dose 6.6 mg/kg, administered subcutaneously. Particulars: route subcutaneous. An outline of the steps: as §1
For assay [4], the system named is Trypanosoma brucei rhodesiense. In words: (§2) Antitrypanosomal activity was evaluated against Trypanosoma rhodesiense infections in mice, at dose 26 mg/kg, administered subcutaneously. To be noted: route subcutaneous. An outline of the steps:
as §1

In assay [5] the test system is Trypanosoma brucei rhodesiense. In words: Antitrypanosomal activity was evaluated against Trypanosoma rhodesiense infections in mice, at dose 106 mg/kg, administered subcutaneously. To be noted: route subcutaneous. The method, boiled down: as §1
Assay [6] has as its system Mus musculus. Kind of assay: Antitrypanosomal activity was evaluated against Trypanosoma rhodesiense infections in mice, at dose 13 mg/kg, administered subcutaneously. Particulars: route subcutaneous. An outline of the steps: as §1
Assay [7] relates to Trypanosoma brucei rhodesiense. In words: Antitrypanosomal activity was evaluated against Trypanosoma rhodesiense infections in mice, at dose 1.6 mg/kg, administered subcutaneously. To be noted: route subcutaneous. An outline of the steps: (§3)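 Six-week-old IUR/HA Swiss mice (30-32 g), 5 per dose, infected ip with 0.5 mL of a 1:50 000 dilution of heparinized heart blood from donor mice infected 3 days before (Wellcome CT strain). Single sc dose in peanut oil about 2 h post-inoculation. Deaths before day 4 counted toxic. ΔMST versus untreated controls; survivors at 30 days counted cured.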

For assay [8], the system named is Trypanosoma brucei rhodesiense. In words: Antitrypanosomal activity against Trypanosoma rhodesiense infections in mice, 3.3 mg/kg administered subcutaneously. To be noted: route subcutaneous. The method, boiled down:
as §3

The test system of assay [9] is Mus musculus. In words: (§4) Antitrypanosomal activity was evaluated against Trypanosoma rhodesiense infections in mice, at dose 26 mg/kg, administered subcutaneously;Toxic. To be noted: route subcutaneous. An outline of the steps: as §1
The test system of assay [10] is Trypanosoma brucei rhodesiense. In words: Anti-trypanosomal activity against Trypanosoma rhodesiense infections in mice, 26 mg/kg administered subcutaneously. To be noted: route subcutaneous. The method, boiled down: as §3
For assay [11], the system named is Trypanosoma brucei rhodesiense. In words: Antitrypanosomal activity against Trypanosoma rhodesiense infections in mice, 6.6 mg/kg administered subcutaneously. Particulars: route subcutaneous. An outline of the steps:
as §3

Assay [12] deals with Mus musculus. In words: Antitrypanosomal activity was evaluated against Trypanosoma rhodesiense infections in mice, at dose 212 mg/kg, administered subcutaneously;Cures. Particulars: route subcutaneous. The method, boiled down:
as §1

In assay [13] the test system is Mus musculus. In words: Antitrypanosomal activity was evaluated against Trypanosoma rhodesiense infections in mice, at dose 26 mg/kg, administered subcutaneously;Cures. To be noted: route subcutaneous. An outline of the steps: as §1
Assay [14] deals with Mus musculus. In words: Antitrypanosomal activity was evaluated against Trypanosoma rhodesiense infections in mice, at dose 106 mg/kg, administered subcutaneously;Cures. Particulars: route subcutaneous. The method, boiled down:
as §1

In assay [15] the test system is Mus musculus. In words: Antitrypanosomal activity was evaluated against Trypanosoma rhodesiense infections in mice, at dose 424 mg/kg, administered subcutaneously;Cures. To be noted: route subcutaneous. An outline of the steps:
as §1

The test system of assay [16] is Mus musculus. In words: Antitrypanosomal activity was evaluated against Trypanosoma rhodesiense infections in mice, at dose 53 mg/kg, administered subcutaneously;Cures. To be noted: route subcutaneous. An outline of the steps: as §1
Assay [17] has as its system Trypanosoma brucei rhodesiense. Kind of assay: (§5) Antitrypanosomal activity was evaluated against Trypanosoma rhodesiense infections in mice, at dose 424 mg/kg, administered subcutaneously;Toxic. To be noted: route subcutaneous. The method, boiled down: as §1
The test system of assay [18] is Mus musculus. In words: Antitrypanosomal activity was evaluated against Trypanosoma rhodesiense infections in mice, at dose 212 mg/kg, administered subcutaneously;Toxic. To be noted: route subcutaneous. The method, boiled down:
as §1

The test system of assay [19] is Trypanosoma brucei rhodesiense. Kind of assay: Antitrypanosomal activity against Trypanosoma rhodesiense infections in mice, 106 mg/kg administered subcutaneously. Particulars: route subcutaneous. An outline of the steps:
as §3

For assay [20], the system named is Trypanosoma brucei rhodesiense. In words: (§6) Antitrypanosomal activity was evaluated against Trypanosoma rhodesiense infections in mice, at dose 212 mg/kg, administered subcutaneously. Particulars: route subcutaneous. An outline of the steps:
as §3

The subject of assay [21] is Trypanosoma brucei rhodesiense. In words: (§7) Antitrypanosomal activity was evaluated against Trypanosoma rhodesiense infections in mice, at dose 53 mg/kg, administered subcutaneously. Particulars: route subcutaneous. An outline of the steps:
as §3

Assay [22] relates to Mus musculus. The assay is described as §2. Particulars: route subcutaneous. An outline of the steps:
as §1

The test system of assay [23] is Trypanosoma brucei rhodesiense. Described as §4. To be noted: route subcutaneous. The method, boiled down: as §1
For assay [24], the system named is Mus musculus. The description is as §7. Particulars: route subcutaneous. The method, boiled down: as §1
For assay [25], the system named is Mus musculus. In words: Antitrypanosomal activity was evaluated against Trypanosoma rhodesiense infections in mice, at dose 106 mg/kg, administered subcutaneously; Cures. To be noted: route subcutaneous. The method, boiled down:
as §1

Assay [26] deals with Mus musculus. Kind of assay: Antitrypanosomal activity was evaluated against Trypanosoma rhodesiense infections in mice, at dose 53 mg/kg, administered subcutaneously; Cures. Particulars: route subcutaneous. An outline of the steps:
as §1

The test system of assay [27] is Mus musculus. The description is as §5. To be noted: route subcutaneous. The method, boiled down: as §1
For assay [28], the system named is Mus musculus. Kind of assay: Antitrypanosomal activity was evaluated against Trypanosoma rhodesiense infections in mice, at dose 424 mg/kg, administered orally. To be noted: route oral. An outline of the steps: (§8)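 Oral dosing of IUR/HA Swiss mice (six weeks old, 30-32 g) infected i.p. with Wellcome CT strain T. rhodesiense, with five mice per dose level. Survival was followed for 30 days. Deaths before day 4 were counted as toxic and 30-day survivors as cured. ΔMST is the difference in mean survival time between treated and control mice.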

The test system of assay [29] is Mus musculus. Kind of assay: Antitrypanosomal activity was evaluated against Trypanosoma rhodesiense infections in mice, at dose 106 mg/kg, administered orally;Toxic. An outline of the steps: as §8
The test system of assay [30] is Mus musculus. Kind of assay: Antitrypanosomal activity was evaluated against Trypanosoma rhodesiense infections in mice, at dose 106 mg/kg, administered orally. To be noted: route oral.
For assay [31], the system named is Mus musculus. In words: Antitrypanosomal activity was evaluated against Trypanosoma rhodesiense infections in mice, at dose 26 mg/kg, administered orally. To be noted: route oral.
The subject of assay [32] is Mus musculus. The assay is described as §6. Particulars: route subcutaneous. An outline of the steps:
as §1

For assay [33], the system named is Mus musculus. In words: Antitrypanosomal activity was evaluated against Trypanosoma rhodesiense infections in mice, at dose 13 mg/kg, administered subcutaneously;Toxic. Particulars: route subcutaneous. An outline of the steps: as §1
In assay [34] the test system is Trypanosoma brucei rhodesiense. Kind of assay: Antitrypanosomal activity was evaluated against Trypanosoma rhodesiense infections in mice, at dose 106 mg/kg, administered subcutaneously;Toxic. To be noted: route subcutaneous. The method, boiled down: as §1

Structures are written as SMILES. Where “and” joins values, the source holds several entries; their conditions need not be identical. Identical values can stand only once.

For the compound `CC1(C)N=C(N)N=C(N)N1c1ccc(OCCCOc2ccc(N3C(N)=NC(N)=NC3(C)C)cc2)cc1.Cl.Cl`, the Toxic with Mus musculus [1] turned out to be 1; in assay [2] it was 5; in the assay with Mus musculus [3], 5; in assay [4], 5; in [5], 5; with Mus musculus [6], 5. The “Delta MST” value in assay [7] and in assay [8] was 0 days each time.

As to `Cc1cc(N2C(N)=NC(N)=NC2(C)C)ccc1CCc1ccc(N2C(N)=NC(N)=NC2(C)C)cc1C.Cl.Cl`, the Toxic in the assay with Mus musculus [9] is 3; in [2], 5; in [5] it was 5. The “Delta MST” value stood at 0.8 days in [7], 1.4 days in assay [10], 0.4 days in [8] and 1 days in [11].

With `Cl.Cl.NC1=NC2(CCCCC2)N(c2ccc(CCc3ccc(N4C(N)=NC(N)=NC45CCCCC5)cc3)cc2)C(N)=N1`, the Cures in the assay on Mus musculus [12] is recorded as 3; in the assay with Mus musculus [13] it was 2; in the assay on Mus musculus [14], 3; with Mus musculus [15], 4; in the assay with Mus musculus [16] it was 2. The Toxic (in assay [17]; in the assay with Mus musculus [18]) was 1 each time. Also, the “Delta MST” value is 12 days in assay [19], 11 days in assay [20], 1.3 days in [10] and 9 days in [21].

For the compound `Cc1ccc(N2C(N)=NC(N)=NC2(C)C)cc1N1C(N)=NC(N)=NC1(C)C.Cl.Cl`, the values for the Toxic (in assay [2]; in the assay with Mus musculus [22]; in assay [5]) were 5, 2 and 5, respectively. In addition, the “Delta MST” value was 0.2 days in assay [7], -0.1 days in assay [10], 0.2 days in assay [8] and 0 days in [11].

Regarding `CC1(C)N=C(N)N=C(N)N1c1ccc(NC(=O)Nc2ccc(N3C(N)=NC(N)=NC3(C)C)cc2)cc1.Cl.Cl`, the Cures with Mus musculus [13] was 1. In addition, the Toxic is reported as 1 in assay [23], 5 in [2], 5 in the assay with Mus musculus [24] and 5 in [5].

On to `Cl.Cl.NC1=NC(c2ccccc2)N(c2ccc(CCc3ccc(N4C(N)=NC(N)=NC4c4ccccc4)cc3)cc2)C(N)=N1` (stereo not given), for which the Cures with Mus musculus [12] turned out to be 4; in the assay on Mus musculus [13], 1; in the assay with Mus musculus [25], 5; in the assay with Mus musculus [15], 3; with Mus musculus [26], 5. Besides, the Toxic in the assay with Mus musculus [27] was found to be 2. The “Delta MST” value in [20] was 2.2 days; in assay [10] it was 4.1 days; in assay [8] it was 0.4 days; in assay [11] it was 0 days.

With `CC1(C)N=C(N)N=C(N)N1c1ccc(Oc2ccc(Oc3ccc(N4C(N)=NC(N)=NC4(C)C)cc3)cc2)cc1.Cl.Cl`, the Toxic with Mus musculus [28] is listed as 5; in the assay on Mus musculus [29], 4. For the same compound, the “Delta MST” value came to 1.9 days in the assay with Mus musculus [30] and 0.5 days in the assay with Mus musculus [31].

For the compound `CC1(C)N=C(N)N=C(N)N1c1ccc(OCCCCCCOc2ccc(N3C(N)=NC(N)=NC3(C)C)cc2)cc1.Cl.Cl`, the Toxic in assay [2] was 5; in the assay on Mus musculus [3], 1; in assay [4], 5; in assay [5], 5; in the assay on Mus musculus [6], 5.

`CC1(C)N=C(N)N=C(N)N1c1ccc(C(c2ccccc2)c2ccc(N3C(N)=NC(N)=NC3(C)C)cc2)cc1.Cl.Cl`: the Toxic in assay [2] turned out to be 5; in [5] it was 2; in the assay on Mus musculus [32] it was 2. Further, the “Delta MST” value was 4.3 days in assay [19]; 4.3 days in [20]; 2.3 days and 2.8 days in assay [21] (53 mg/kg).

For `CC(C)(c1ccc(N2C(N)=NC(N)=NC2(C)C)cc1)c1ccc(N2C(N)=NC(N)=NC2(C)C)cc1.Cl.Cl`, the Toxic in assay [23] turned out to be 1; in assay [2], 5; in the assay on Mus musculus [33], 1; in assay [34], 2. For the same compound, the “Delta MST” value in assay [19] stood at 1.8 days; in [10], 1.3 days; in assay [11], 0.9 days.
